Assay results as given in ChEMBL document CHEMBL1156758, “Quantitative analyses of aggregation, autofluorescence, and reactivity artifacts in a screen for inhibitors of a thiol protease” (J Med Chem, 2010).

Key:
[1] = target: T1, Cruzipain (Trypanosoma cruzi, UniProt P25779); test: Inhibition of Trypanosoma cruzi cruzain by quantitative high throughput screening
Procedure, shortened: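 1536-well qHTS in 100 mM acetate pH 5.5 with 5 mM DTT, 4 μL final volume. Two conditions: 0.01% Triton X-100 with 1.5 nM cruzain, or 0.00005% Triton with 3 nM cruzain. Seven compound concentrations from 57.5 μM to 3.7 nM, preincubated 15 min at room temperature. Then 2 μM Z-Phe-Arg-AMC added. Fluorescence (ex 340/em 450) read kinetically over 60 s. Initial-rate data fitted to a four-parameter Hill equation.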

[2] = target: T1, Cruzipain; test: Inhibition of Trypanosoma cruzi cruzain by Flexstation microplate spectrofluorimetry
Procedure, shortened: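 Secondary 96-well assay: 0.4 nM cruzain in 0.1 M sodium acetate pH 5.5, 5 mM DTT, with or without 0.01% Triton X-100. Compound from 200x DMSO stock preincubated with enzyme 15 min. Reaction started with Z-Phe-Arg-AMC at 2.5 μM final (Km 2 μM) and followed for 5 min. Percent inhibition taken from initial rates versus a DMSO control. Each assay run at least twice.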

[3] = Inhibition of Beta-lactamase AmpC by quantitative high throughput screening

T1 sequence (P25779 whole entry): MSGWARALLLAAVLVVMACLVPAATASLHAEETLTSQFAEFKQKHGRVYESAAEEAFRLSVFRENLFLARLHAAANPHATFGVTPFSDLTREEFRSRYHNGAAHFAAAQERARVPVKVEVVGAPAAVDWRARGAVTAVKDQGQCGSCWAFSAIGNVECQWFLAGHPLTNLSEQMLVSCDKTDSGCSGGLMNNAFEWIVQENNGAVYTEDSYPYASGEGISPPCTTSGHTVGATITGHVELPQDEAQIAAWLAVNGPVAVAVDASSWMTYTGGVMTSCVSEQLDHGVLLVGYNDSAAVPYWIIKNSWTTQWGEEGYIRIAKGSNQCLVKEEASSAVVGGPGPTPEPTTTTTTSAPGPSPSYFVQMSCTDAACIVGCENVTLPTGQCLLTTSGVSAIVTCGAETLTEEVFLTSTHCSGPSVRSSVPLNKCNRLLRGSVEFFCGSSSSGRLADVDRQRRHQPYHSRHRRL

Row | Structure (SMILES) | IC50 [1] | IC50 [2] | IC50 [3]
1 | Cc1cc(NC(=O)Cc2cccs2)no1 | > 60 µM | 30 µM | 13 µM
2 | COc1ccc(S(=O)(=O)Nc2nc3ccccc3nc2NCc2ccc3c(c2)OCO3)cc1 | – | 12 µM | –
3 | O=c1c(O)c(-c2ccc(O)c(O)c2)oc2cc(O)ccc12 [FISETIN] | > 60 µM | 30 µM | 13 µM
4 | O=C(Nc1nc(-c2ccc(S(=O)(=O)N3CCCCCC3)cc2)cs1)c1cccs1 | > 60 µM | 12 µM | 8 µM
5 | Cc1ccc(-c2csc(NC(=O)c3ccno3)n2)cc1 | > 60 µM | > 120 µM | 8 µM
6 | CCCCC/C=C\C/C=C\C/C=C\C/C=C\CCCC(=O)Nc1ccc(O)cc1 | > 60 µM | 30 µM | 10 µM
7 | N#Cc1c(-c2ccccc2)cc(-c2ccco2)c(C#N)c1N | > 60 µM | 12 µM | 6 µM
8 | CCN(Cc1ccccc1)c1nc2c(S(=O)(=O)c3ccccc3)nnn2c2ccc(Cl)cc12 | – | 12 µM | –
9 | O=C(c1ccccc1)c1cn(CC(=O)N2CCCC2)c2ccccc12 | > 60 µM | 120 µM | 4 µM
10 | O=C(Nc1ccc(/N=N/c2ccccc2)cc1)c1cccc(Cl)c1 | – | 12 µM | –
11 | CCc1ccc(C(=O)CSC2=C(C#N)C(c3ccco3)C(C(C)=O)=C(C)N2)cc1 (configuration not stated) | > 60 µM | 30 µM | 13 µM
12 | COc1ccc(C(=O)Nc2nncs2)c(OC)c1 | > 60 µM | > 120 µM | 4 µM
13 | O=C(COC(=O)c1cccc(Oc2ccccc2)c1)Nc1nnc(-c2ccccc2)o1 | > 60 µM | 12 µM | 16 µM
14 | CCn1ccnc1C(O)c1cccc(OC)c1OC (configuration not stated) | > 60 µM | > 120 µM | 4 µM
15 | Cc1cc(=O)oc2cc(OCC#N)ccc12 | > 60 µM | > 120 µM | 4 µM
16 | Cc1ccc(Cl)cc1NC(=O)CCC(=O)Nc1cc(Cl)ccc1C | – | 12 µM | –
17 | O=C(Nc1nc(-c2cccs2)cs1)c1ccc(S(=O)(=O)N2CCCC2)cc1 | > 60 µM | 12 µM | 13 µM
18 | Cc1sc(NC(=S)NC(=O)C2CCCCC2)c(C(N)=O)c1C | – | 12 µM | –
19 | c1ccc(-c2cc3c(NCC4COc5ccccc5O4)ncnc3s2)cc1 (configuration not stated) | – | 12 µM | –
20 | O=C(COC(=O)c1cc(-c2ccco2)nc2ccccc12)NCc1ccc2c(c1)OCO2 | > 60 µM | 30 µM | 13 µM
21 | Cn1c(C(C#N)C(=O)c2sc3ccccc3c2Cl)nc2ccccc21 (configuration not stated) | > 60 µM | 12 µM | 13 µM

Row | Structure (SMILES) | IC50 [1] | IC50 [2] | IC50 [3]
22 | Cc1cccc(NS(=O)(=O)c2ccc(C)c(C(=O)OCC(=O)Nc3cc(C)on3)c2)c1 | > 60 µM | 30 µM | 10 µM
23 | CCCCCCNC(=O)Nc1ccc(S(=O)(=O)Nc2ccc(CCNC[C@H](O)COc3ccc(O)cc3)cc2)cc1 [L-755507] | > 60 µM | 12 µM | –
24 | COc1ccc(/C=N/NC(=O)c2ccc(Br)cc2)cc1Cn1cc(Cl)cn1 | – | 12 µM | –
25 | Cn1cnnc1SCC(=O)Nc1sc2c(c1C(N)=O)CCC2 | > 60 µM | 120 µM | 10 µM
26 | Cc1ccc(NC(=O)CSC(N)=O)cc1Cl | > 60 µM | > 120 µM | 13 µM
27 | C=C(C)CSc1cc(N)c(C#N)c(-c2ccc(C)cc2)c1C#N | > 60 µM | 12 µM | 6 µM
28 | Oc1cc(-c2ccc(Cl)c(Cl)c2)[nH]n1 | > 60 µM | 12 µM | 13 µM
29 | O=C(c1ccc(OCCN2CCCCC2)cc1)c1c(-c2ccc(O)cc2)sc2cc(O)ccc12 [RALOXIFENE] | > 60 µM | – | 5 µM
30 | O=C(CSc1nnc(-c2ccccc2)o1)N1CCN(c2ccccc2)CC1 | > 60 µM | 30 µM | 13 µM
31 | Cc1cc(NC(=O)c2cc(CC(C)C)on2)no1 | > 60 µM | 120 µM | 4 µM
32 | O=C(CSCc1ccc(Cl)cc1)c1ccco1 | > 60 µM | 120 µM | 10 µM
33 | O=[N+]([O-])c1ccccc1S(=O)(=O)NC[C@H]1CC[C@H](CNCC2CCc3ccccc3C2)CC1 (some centres not stated) | > 60 µM | > 120 µM | 13 µM
34 | NC(=O)SCC(=O)Nc1cccc(Cl)c1 | > 60 µM | > 120 µM | 8 µM
35 | O=C(Nc1nc(-c2cccc(Br)c2)cs1)Oc1ccccc1 | – | 30 µM | –
36 | CCSc1nnc(NC(=O)c2ccc(Br)s2)s1 | > 60 µM | 12 µM | 10 µM
37 | Cc1ccc(C(=O)Nc2nc(-c3cc(Cl)sc3Cl)cs2)cc1 | – | 12 µM | –
38 | O=C(CS[n+]1cc(-c2ccc(F)cc2)cs1)NC(=O)NCc1ccco1 | > 60 µM | 60 µM | 3 µM
39 | COC(=O)c1ccc(-c2nc(-c3ccc(Br)o3)no2)cc1 | > 60 µM | 30 µM | 4 µM
40 | C=CCNC(=O)c1cc([N+](=O)[O-])cc2c(=O)[nH]c(Nc3ccc(Cl)c(Cl)c3)nc12 | > 60 µM | – | 2 µM
41 | O=C(Cn1c(=O)oc2ccccc21)Nc1oc(-c2ccccc2)c(-c2ccccc2)c1O | > 60 µM | 12 µM | 13 µM
